Data: ChEMBL document CHEMBL3808307, “Triazolylthioacetamide: A Valid Scaffold for the Development of New Delhi Metallo-β-Lactmase-1 (NDM-1) Inhibitors” (ACS Med Chem Lett, 2016)
pIC50, pKi: −log10 of the molar value. The source made the active and inactive calls. No cut-off for these calls is given here.

Columns and labels:
[1] = target: T1, Metallo-beta-lactamase type 2 (Klebsiella pneumoniae, UniProt C7C422); experiment: Inhibition of Klebsiella pneumoniae metallo-beta-lactamase NDM-1 expressed in Escherichia coli BL21(DE3) cells preincubated for 60 min followed by addition of cefazolin as substrate by spectrometry method
T1 sequence (C7C422 whole entry): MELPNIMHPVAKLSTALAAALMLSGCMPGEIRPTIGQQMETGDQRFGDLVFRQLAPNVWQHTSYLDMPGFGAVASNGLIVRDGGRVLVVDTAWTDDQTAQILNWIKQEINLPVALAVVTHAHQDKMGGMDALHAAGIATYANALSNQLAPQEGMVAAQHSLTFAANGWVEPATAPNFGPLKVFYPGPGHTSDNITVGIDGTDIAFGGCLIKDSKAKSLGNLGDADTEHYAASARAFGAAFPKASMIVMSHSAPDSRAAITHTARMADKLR
In short: (§1)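 Purified recombinant MβL preincubated with inhibitor for 60 min, then hydrolysis followed by UV spectrometry. Substrate was cefazolin, or imipenem for ImiS, at 26–160 μM. Inhibitor ranged 15 nM to 10 μM. IC50 was the concentration giving a 50% drop in enzyme activity, calculated from kinetic data.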

[2] = test system: Stenotrophomonas maltophilia; experiment: Inhibition of Stenotrphomonas maltophilia metallo-beta-lactamase L1 up to 10 uM preincubated for 60 min followed by addition of cefazolin as substrate by spectrometry method; in short: as §1
[3] = target: Metallo-beta-lactamase type 2 (Bacteroides fragilis) (UniProt P25910); experiment: Inhibition of Bacteroides fragilis CcrA metallo-beta-lactamase up to 10 uM preincubated for 60 min followed by addition of cefazolin as substrate by spectrometry method; in short: as §1
Chain of Metallo-beta-lactamase type 2 (Bacteroides fragilis) (P25910 whole entry): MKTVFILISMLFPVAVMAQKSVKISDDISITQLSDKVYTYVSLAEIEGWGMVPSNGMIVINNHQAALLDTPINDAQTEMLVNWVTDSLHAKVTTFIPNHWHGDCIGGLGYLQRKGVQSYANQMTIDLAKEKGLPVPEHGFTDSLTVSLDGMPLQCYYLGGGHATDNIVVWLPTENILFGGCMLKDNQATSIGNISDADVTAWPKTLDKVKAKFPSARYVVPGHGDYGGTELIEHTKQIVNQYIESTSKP

[4] = test system: Aeromonas veronii bv. sobria; experiment: Inhibition of Aeromonas veronii bv. sorbia Metallo-beta-lactamase ImiS up to 10 uM preincubated for 60 min followed by addition of imipenem as substrate by spectrometry method; in short: as §1
[5] = target: T1, Metallo-beta-lactamase type 2; experiment: Mixed type inhibition of Klebsiella pneumoniae metallo-beta-lactamase NDM-1 expressed in Escherichia coli BL21(DE3) cells assessed as hydrolysis of cefazolin preincubated for 60 min followed by addition of cefazolin by Lineweaver-Burk plot analysis
In short: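 Purified recombinant NDM-1 preincubated with inhibitor for 60 min. Cefazolin hydrolysis was then followed by UV spectrometry, with substrate varied 26–160 μM and inhibitor at 0, 0.25, 0.5 and 1.0 μM. Mode was taken from Lineweaver–Burk plots. Ki came from replots of slope and intercept […].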

| SMILES | pIC50 [1] | inhibition [2] | inhibition [3] | inhibition [4] | pKi [5] |
| --- | --- | --- | --- | --- | --- |
| Nc1ccccc1-c1nnc(SCC(=O)Nc2ccccc2)[nH]1 | 6.48 | inactive | inactive | inactive | – |
| O=C(CSc1nnc(-c2ccccc2)[nH]1)Nc1ccccc1 | 6.77 | inactive | inactive | inactive | – |
| CCCCc1ccc(NC(=O)CSc2nnc(-c3ccccc3N)[nH]2)cc1 | 6.80 | inactive | inactive | inactive | 6.31 |
| CCc1ccccc1NC(=O)CSc1nnc(-c2ccccc2O)[nH]1 | 6.03 | inactive | inactive | inactive | – |
| CCc1ccccc1NC(=O)CSc1nnc(-c2ccccc2N)[nH]1 | 6.35 | inactive | inactive | inactive | – |
| CCCCc1ccc(NC(=O)CSc2nnc(-c3ccccc3)[nH]2)cc1 | 6.82 | inactive | inactive | inactive | – |
| O=C(CSc1nnc(-c2ccccc2O)[nH]1)Nc1ccccc1 | 6.38 | inactive | inactive | inactive | – |
| Cc1ccccc1NC(=O)CSc1nnc(-c2ccccc2N)[nH]1 | 5.72 | inactive | inactive | inactive | – |
| CCCCc1ccc(NC(=O)CSc2nnc(-c3ccccc3O)[nH]2)cc1 | 6.80 | inactive | inactive | inactive | – |
| Nc1ccccc1-c1nnc(SCC(=O)Nc2cccc(Cl)c2)[nH]1 | 6.64 | inactive | inactive | inactive | – |

Second part, the molecule after the results:

| pIC50 [1] | inhibition [2] | inhibition [3] | inhibition [4] | pKi [5] | SMILES |
| --- | --- | --- | --- | --- | --- |
| 6.32 | inactive | inactive | inactive | – | CCCCc1ccc(NC(=O)CSc2nnc(-c3ccc(O)cc3)[nH]2)cc1 |
| 6.00 | inactive | inactive | inactive | – | CCc1ccccc1NC(=O)CSc1nnc(-c2ccccc2)[nH]1 |
| 6.43 | inactive | inactive | inactive | 6.20 | O=C(CSc1nnc(-c2ccc(O)cc2)[nH]1)Nc1cccc(Cl)c1 |
| 5.82 | inactive | inactive | inactive | – | CCc1ccccc1NC(=O)CSc1nnc(-c2ccc(O)cc2)[nH]1 |
| 6.80 | inactive | inactive | inactive | – | O=C(CSc1nnc(-c2ccccc2O)[nH]1)Nc1cccc(Cl)c1 |
| 6.16 | inactive | inactive | inactive | – | O=C(CSc1nnc(-c2ccccc2)[nH]1)Nc1cccc(Cl)c1 |
| 6.28 | inactive | inactive | inactive | – | O=C(CSc1nnc(-c2ccc(O)cc2)[nH]1)Nc1ccccc1Cl |
| 5.92 | inactive | inactive | inactive | – | O=C(CSc1nnc(-c2ccc(O)cc2)[nH]1)Nc1ccccc1 |
| 6.80 | inactive | inactive | inactive | – | Cc1ccccc1NC(=O)CSc1nnc(-c2ccccc2O)[nH]1 |
| 6.01 | inactive | inactive | inactive | – | O=C(CSc1nnc(-c2ccccc2O)[nH]1)Nc1ccccc1Cl |
| 6.21 | inactive | inactive | inactive | – | Nc1ccccc1-c1nnc(SCC(=O)Nc2ccccc2Cl)[nH]1 |
| 6.72 | inactive | inactive | inactive | – | Cc1ccccc1NC(=O)CSc1nnc(-c2ccccc2)[nH]1 |
| 6.46 | inactive | inactive | inactive | – | O=C(CSc1nnc(-c2ccccc2)[nH]1)Nc1ccccc1Cl |
| 6.01 | inactive | inactive | inactive | – | Cc1ccccc1NC(=O)CSc1nnc(-c2ccc(O)cc2)[nH]1 |
